Data as given in article PMC5955861 (Oncogene, 2018).
Where two headings read alike, the source gives them in different places.

Experiments:
Format in all cases: cell-based
[1] = test system: HL-60; assay: alamarBlue cell proliferation assay; details: Homo sapiens
Outline: (§1)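 Leukemia, lymphoma and myeloma lines (from ATCC or DSMZ, grown per supplier instructions, STR-authenticated; GFP-labelled sublines where stated) were incubated with test compound in 96-well flat-bottom plates. Viability was read by alamarBlue conversion, and EC50 was taken from the concentration-response.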

[2] = test system: Kasumi-1; assay: alamarBlue cell proliferation assay; details: Homo sapiens
Outline: as §1

[3] = test system: Kasumi-3; assay: alamarBlue cell proliferation assay
Outline: as §1

[4] = test system: KG-1; assay: alamarBlue cell proliferation assay; details: Homo sapiens
Outline: as §1

[5] = test system: MOLM-13; assay: alamarBlue cell proliferation assay; details: Homo sapiens
Outline: as §1

[6] = test system: MOLM-13 GFP; assay: alamarBlue cell proliferation assay; details: Homo sapiens
Outline: as §1

[7] = test system: MUTZ-3; assay: alamarBlue cell proliferation assay
Outline: as §1

[8] = test system: MV-4-11B GFP; assay: alamarBlue cell proliferation assay
Outline: as §1

[9] = test system: NOMO-1; assay: alamarBlue cell proliferation assay; details: Homo sapiens
Outline: as §1

[10] = test system: OCI-AML3; assay: alamarBlue cell proliferation assay; details: Homo sapiens, OCI-AML-3
Outline: as §1

[11] = test system: SKM-1; assay: alamarBlue cell proliferation assay; details: Homo sapiens
Outline: as §1

[12] = test system: THP-1; assay: alamarBlue cell proliferation assay; details: Homo sapiens
Outline: (§2)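 Cell lines from ATCC or DSMZ were cultured per supplier's instructions and STR-authenticated. MV-4-11B is a clone of MV-4-11 carrying heterozygous TP53 c.742C>T (p.R248W). Cells were exposed to test compound in 96-well format, and viability was read after incubation with alamarBlue.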

[13] = test system: K562; assay: alamarBlue cell proliferation assay; details: Homo sapiens
Outline: as §1

[14] = test system: MOLM-1; assay: alamarBlue cell proliferation assay
Outline: as §1

[15] = test system: CCRF-CEM; assay: alamarBlue cell proliferation assay; details: Homo sapiens
Outline: as §1

[16] = test system: J.RT3-T3.5; assay: alamarBlue cell proliferation assay; details: Homo sapiens
Outline: as §1

[17] = test system: MOLT-3; assay: alamarBlue cell proliferation assay; details: Homo sapiens
Outline: as §1

[18] = test system: AMO-1; assay: alamarBlue cell proliferation assay; details: Homo sapiens, AMO1
Outline: as §1

[19] = test system: L-363; assay: alamarBlue cell proliferation assay; details: Homo sapiens
Outline: as §1

[20] = test system: MM.1R; assay: alamarBlue cell proliferation assay
Outline: as §1

[21] = test system: MOLP-8; assay: alamarBlue cell proliferation assay; details: Homo sapiens
Outline: as §1

[22] = test system: MOLP-8 GFP; assay: alamarBlue cell proliferation assay; details: Homo sapiens
Outline: as §1

[23] = test system: OPM-2 GFP; assay: alamarBlue cell proliferation assay; details: Homo sapiens
Outline: as §1

[24] = test system: RPMI 8226; assay: alamarBlue cell proliferation assay; details: Homo sapiens
Outline: as §1

[25] = test system: HBL-1; assay: alamarBlue cell proliferation assay; details: HBL1
Outline: as §1

[26] = test system: OCI-Ly18; assay: alamarBlue cell proliferation assay; details: Homo sapiens
Outline: as §1

[27] = test system: OCI-Ly3; assay: alamarBlue cell proliferation assay; details: Homo sapiens
Outline: as §1

[28] = test system: Pfeiffer; assay: alamarBlue cell proliferation assay; details: Homo sapiens
Outline: as §1

[29] = test system: SU-DHL2; assay: alamarBlue cell proliferation assay; details: Homo sapiens, SU-DHL-2
Outline: as §1

[30] = test system: Toledo; assay: alamarBlue cell proliferation assay; details: Homo sapiens
Outline: as §2

[31] = test system: U-2932; assay: alamarBlue cell proliferation assay; details: Homo sapiens, U2932
Outline: as §2

[32] = test system: DOHH-2; assay: alamarBlue cell proliferation assay; details: Homo sapiens
Outline: as §1

[33] = test system: HT; assay: alamarBlue cell proliferation assay; details: Homo sapiens
Outline: as §1

[34] = test system: OCI-Ly7; assay: alamarBlue cell proliferation assay; details: Homo sapiens
Outline: as §1

[35] = test system: OCI-Ly19; assay: alamarBlue cell proliferation assay; details: Homo sapiens
Outline: as §1

[36] = test system: RC-K8; assay: alamarBlue cell proliferation assay; details: Homo sapiens, RCK8
Outline: as §1

[37] = test system: RL; assay: alamarBlue cell proliferation assay; details: Homo sapiens
Outline: as §1

[38] = test system: SU-DHL4; assay: alamarBlue cell proliferation assay; details: Homo sapiens, SU-DHL-4
Outline: as §1

[39] = test system: SU-DHL6; assay: alamarBlue cell proliferation assay; details: Homo sapiens, SU-DHL-6
Outline: as §2

[40] = test system: MHH-PREB-1; assay: alamarBlue cell proliferation assay; details: Homo sapiens
Outline: as §1

[41] = test system: JEKO-1; assay: alamarBlue cell proliferation assay; details: Homo sapiens
Outline: as §1

[42] = test system: DERL-2; assay: alamarBlue cell proliferation assay; details: T-cell
Outline: as §1

[43] = test system: MM primary patient samples; assay: proliferation of ex vivo-treated primary patient samples; details: Homo sapiens
[44] = test system: p-Ser2 POL-II in MV-4-11B cells; assay: p-Ser2 POL-II custom MSD assay; details: 35 nM BI 894999, 2 h
Outline: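 MV-4-11B cells were treated for 2 h with single agents or their combination. Phospho-Ser2 RNA Pol II was quantified with a custom Meso Scale Discovery multi-array assay.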

[45] = test system: hematological cell lines; assay: alamarBlue cell proliferation assay, panel of hematological cell lines
Outline: as §2

[46] = test system: MV-4-11B cells; assay: FACS cell cycle profile; details: 72 h, 30 nM and 100 nM

Compound: CNc1nc(-c2nc3ccc(N4CCN(C)CC4)cc3n2Cc2ccccc2)cn2c(C)nnc12 [BI 894999]
- EC50 [1]: 2.7 ± 0.1 nM
- EC50 [2]: 2.8 ± 0.4 nM
- EC50 [3]: 3.4 ± 1.5 nM
- EC50 [4]: 6.2 ± 2.2 nM
- EC50 [5]: 12.8 ± 3.4 nM
- EC50 [6]: 14.3 nM
- EC50 [7]: 12.8 ± 11.2 nM
- EC50 [8]: 2.9 ± 0.9 nM
- EC50 [9]: 5.7 ± 4.1 nM
- EC50 [10]: 2.3 ± 0.5 nM
- EC50 [11]: 10.2 ± 1.5 nM
- EC50 [12]: 6.3 ± 2.9 nM
- EC50 [13]: > 10000 nM
- EC50 [14]: 53.4 ± 34.8 nM
- EC50 [15]: 175 ± 58 nM
- EC50 [16]: 11 ± 4 nM
- EC50 [17]: 14.4 ± 6.5 nM
- EC50 [18]: 28 ± 15 nM
- EC50 [19]: 13.7 ± 6.2 nM
- EC50 [20]: 2.5 ± 2.1 nM
- EC50 [21]: 5.3 ± 2.8 nM
- EC50 [22]: 21.5 ± 10.8 nM
- EC50 [23]: 12 nM
- EC50 [24]: 25 ± 9 nM
- EC50 [25]: 7.1 ± 5.2 nM
- EC50 [26]: 5.6 ± 0.9 nM
- EC50 [27]: 8.2 ± 2.3 nM
- EC50 [28]: 10.7 ± 2.7 nM
- EC50 [29]: 10.7 ± 3.2 nM
- EC50 [30]: 6 ± 1.1 nM
- EC50 [31]: 4.3 ± 2.1 nM
- EC50 [32]: 6.2 ± 0.8 nM
- EC50 [33]: 11.6 ± 8.1 nM
- EC50 [34]: 14.2 ± 6.4 nM
- EC50 [35]: 13.2 ± 4.3 nM
- EC50 [36]: 7.8 ± 0.9 nM
- EC50 [37]: 18.2 ± 10 nM
- EC50 [38]: 13.3 ± 4.5 nM
- EC50 [39]: 13.4 ± 1.2 nM
- EC50 [40]: 24.4 ± 1.2 nM
- EC50 [41]: 7.9 ± 2.1 nM
- EC50 [42]: 10.6 ± 9.5 nM
- EC50 ([43]; read-out: BI 894999 EC50, MM Patient 1): 52 nM
- EC50 ([43]; read-out: BI 894999 EC50, MM Patient 2): 15 nM
- EC50 ([43]; read-out: BI 894999 EC50, MM Patient 3): 7 nM
- EC50 ([43]; read-out: BI 894999 EC50, MM Patient 4): > 2000 nM
- EC50 ([43]; read-out: BI 894999 EC50, MM Patient 5): 500 nM
- EC50 ([43]; read-out: BI 894999 EC50, MM Patient 6): 421 nM
- EC50 ([43]; read-out: BI 894999 EC50, MM Patient 7): 54 nM
- EC50 ([43]; read-out: BI 894999 EC50, MM Patient 8): 3 nM
- EC50 ([43]; read-out: BI 894999 EC50, MM Patient 9): 21 nM
- EC50 ([43]; read-out: BI 894999 EC50, MM Patient 10): 1 nM
- EC50 ([43]; read-out: BI 894999 EC50, MM Patient 11): 57 nM
- EC50 ([43]; read-out: BI 894999 EC50, MM Patient 12): 1360 nM
- EC50 ([43]; read-out: BI 894999 EC50, MM Patient 13): 2 nM
- EC50 ([43]; read-out: BI 894999 EC50, MM Patient 14): 275 nM
- EC50 ([43]; read-out: BI 894999 EC50, MM Patient 15): 352 nM
- p-Ser2 POL-II levels [44]: ~ 86 % of control
- EC50 [45]: < 10 nM
- EC50 ([45]; Homo sapiens, K562): < 100 nM
- increased potency compared to OTX-015 ([45]; on cell lines): 10–20 fold
- cell cycle effect [46]: G1 arrest
